This excerpt belongs to a sample that is enriched for hits.
NLRP3 yeast inh – blocks the NALP3 inflammasome reconstituted in yeast; 330,000 tested, 0.39% active; inhibition, % at 10 µM; Yeast reconstituted NLRP3/ASC/caspase-1, beta-gal luminescence, 24 h;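 active = inhibition of 50% or more; inactive = inhibition below 50%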
NALP1 inh – inhibitors of NALP1 inflammasome in yeast. 280,000 tested, 0.61% active. S. cerevisiae NALP1/ASC/caspase-1 growth, X-gal OD620, 72 h. inhibition, % at 10 µM; in the data active = inhibition mostly above about 24%, no sharp cut-off; inactive = mostly below about 32%
T cruzi inh – T. cruzi replication inhibition. T. cruzi beta-gal in NIH3T3, luminescence, 90 h. inhibition, % (concentration not given with the values). 300,000 tested, 1.4% active. AID 1885;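 active = mean inhibition across valid replicates above about 55%, limit read from the data; inconclusive = mean below that limit but half or more replicates reach it; inactive = mean below it, under half of replicates reach it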;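 also: signal also drops with host cell toxicity which is not excluded here; higher percent means less beta-gal luminescence so fewer parasites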
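System: Mouse NIH/3T3 fibroblasts infected with β-gal-expressing T. cruzi Tulahuen C4 | Quantity: NIH/3T3 cells, 5,000 per well | Reagent: 5000 reporter trypomastigotes per well | Dosing: Compound pinned at 50 nL/well, DMSO | Schedule: 3 h host attachment, then at least 90 h co-culture | Detection: GalScreen luminescence, 60 min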
Lmaj promast – inhibitors of Leishmania major promastigote growth | Leishmania major promastigotes, resazurin fluorescence viability | inhibition, % at 10 µM | 200,000 tested, 9% active; in the data active = inhibition above about 50%;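 also: promastigotes grown with compound for 44 hours at 28 °C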
Calb FLC – C. albicans growth modulation with fluconazole; C. albicans CaCi-2 + fluconazole, Alamar Blue growth, 48 h; growth inhibition, % (no concentration beside the values); 300,000 tested, 0.57% active;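 active = growth inhibition above about 58% in most replicates, limit read from the data, passing the limit was not always enough; inconclusive = exactly half the replicates above a set limit; inactive = most replicates below a set limit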;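 also: all wells also contain fluconazole at 8 µg/ml as a sub-toxic cotreatment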
PolyA inh – blocks polyadenylation in yeast reporter cells; S. cerevisiae SKY197-pL101 polyadenylation reporter, beta-gal luminescence; efflux-impaired pdr1/pdr3 knockout yeast; score 100 = 6 SD above DMSO; AID 1875; activity score, % at 12 µM; 300,000 tested, 0.02% active;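 active = lowest replicate activity score at least 50, where 100 means six control SD above control mean; inconclusive = lowest score under 50 but half or more replicates reach 50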;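 also: yeast exposed to compound for 9 h at 30 °C; higher score means more reporter readthrough which indicates perturbed polyadenylation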
Each line names hits and unclear results; the compound was inactive in the other large screens.

Cn1cccc1Cc1nnc(SCC(=O)NCc2ccccc2Cl)n1-c1ccc(F)cc1	PolyA inh 72.8
O=C(NCCSCc1ccc(Cl)cc1Cl)c1ccc(CN2CCOCC2)cc1	Lmaj promast 89.4
COc1cc(/C=C/C(=O)N2CCCc3ccccc32)cc(OC)c1OC	Lmaj promast 50
O=C(CCNS(=O)(=O)c1ccccc1)OCc1nc2ccsc2c(=O)[nH]1	none (no result: NALP1 inh, Lmaj promast)
Cn1c(=O)[nH]c(=O)c2c1nc(N(CCO)Cc1ccccc1)n2CCCc1ccccc1	none
Cc1cc2oc(=O)cc(CN3CCN(Cc4ccc5c(c4)OCO5)CC3)c2cc1C	Lmaj promast 94.4
Cc1cc(NC(=O)c2ccccc2C)n(-c2cccc(F)c2)n1	none (no result: Lmaj promast)
Cc1ccc(C(O)(c2ccccc2)c2ccccc2C(C)N(C)C)c(C)c1 (configuration not stated)	Lmaj promast 100
CN(Cc1cccnc1)Cc1cn(Cc2ccccc2)nc1-c1ccc2c(c1)OCO2	none
Cc1cc(C)nc(N/N=C2/CCCC/C2=C\c2ccccc2)n1	T cruzi inh 70, Lmaj promast 100
O=C(NC(=S)N(CCCCO)C1CCCCC1)c1sc2ccccc2c1Cl	Lmaj promast 92.3
CC(=O)c1ccccc1NC(=O)Cn1c(=O)cnc2ccccc21	Lmaj promast 58
CCOc1cc(/C=N/NC(=O)c2cccnc2)ccc1OCC(N)=O	Calb FLC 107.0 (no result: T cruzi inh, PolyA inh)
CC1CC(N(C(=O)c2ccco2)c2ccccc2)c2ccccc2N1C(=O)c1ccco1 (configuration not stated)	Lmaj promast 62
CN(C(=O)COC(=O)c1ccccc1SCC(=O)N1CCCC1)C1(C#N)CCCCC1	none (no result: NALP1 inh, T cruzi inh, Lmaj promast, Calb FLC, PolyA inh)
Cc1ccc(C(=O)NC(NCc2ccco2)C(Cl)(Cl)Cl)cc1 (configuration not stated)	Lmaj promast 60
CCOC(=O)C1CCN(C(=O)C(=O)c2cn(CC(=O)N3CCCCCC3)c3ccccc23)CC1	T cruzi inh 62 (no result: Lmaj promast)
Cc1noc(/C=C/N(C)C)c1S(=O)(=O)N1CCCC(C(=O)N2CCCCC2)C1 (configuration not stated)	PolyA inh inconclusive
CCOC(=O)c1cc(-c2ccccc2)sc1NC(=O)CN1C(=O)NC(CC)(c2ccccc2)C1=O (configuration not stated)	T cruzi inh 66, Lmaj promast 51
COC(=O)C1C(=O)c2c(C)noc2CC1(C)C (configuration not stated)	none
Cc1cc(C)nc(SCCn2c(N(C)Cc3ccccc3)nc3c2c(=O)n(C)c(=O)n3C)n1	Lmaj promast 78
CCCCCn1nnc2c(=O)oc3ccccc3c21	none
CCOC(=O)c1cnc2oc3ccccc3n2c1=O	none (no result: Lmaj promast)
COc1ccc(CCOC(=O)c2cccc(NC(C)=O)c2)cc1	none (no result: Lmaj promast)
CN1CCN(CCCNC(=O)c2ccc3c(c2)N(Cc2ccccc2)CCS3)CC1	Lmaj promast 80
CCOC(=O)C(NC(C)=O)C(OC(C)=O)c1cccc([N+](=O)[O-])c1 (configuration not stated)	none
Cc1cccc(Cc2cnc(N3C(=N)SC(c4ccccc4)C3=O)s2)c1 (configuration not stated)	none (no result: NALP1 inh)
CCCOc1nc2c(c(=O)n(C)c(=O)n2C)n1C	none (no result: Lmaj promast)
COc1ccc(N2CCN(C(=O)CN(C)S(=O)(=O)c3cnc[nH]3)CC2)cc1	none
O=C1/C(=C/c2cccnc2)SC(=S)N1CC1CCCO1 (configuration not stated)	Calb FLC inconclusive
CCOc1cc(/C=N/NC(=O)c2cccc([N+](=O)[O-])c2)ccc1OS(=O)(=O)c1ccccc1	Lmaj promast 78.3
O=C(CCS(=O)(=O)Cc1ccccc1)Nc1nnc(C(F)(F)F)s1	Calb FLC 83 (no result: Lmaj promast)
O=[N+]([O-])C(/C=C(\Cl)[N+](=O)[O-])=C(N1CCCCC1)N1CCCCC1	T cruzi inh 61
CCOc1ccc(NC(=S)N(CCc2c(C)[nH]c3ccc(C)cc23)Cc2ccco2)cc1	Lmaj promast 72.7
CCOC(=O)C1=C(c2ccccc2)Nc2ncnn2C1c1cc(OC)ccc1OC (configuration not stated)	Lmaj promast 99.6
Oc1ccc(/C=N/NC(=S)NCCN2CCOCC2)c(O)c1	Lmaj promast 96
c1coc(CSSCc2ccco2)c1	none (no result: NALP1 inh, T cruzi inh, Lmaj promast, Calb FLC, PolyA inh)
Cn1c(=O)c(C(=O)CN2CCN(S(=O)(=O)c3ccccc3)CC2)c(N)n(Cc2ccccc2)c1=O	Lmaj promast 71.3
CC1CCN(S(=O)(=O)c2c[nH]c(=O)[nH]c2=O)CC1	none (no result: NALP1 inh, Lmaj promast)
CC1=CC(C)(C)N(S(=O)(=O)c2ccc(F)cc2)c2ccccc21	none
Cn1nnnc1SCC(=O)Nc1nc2c(F)c(F)c(F)cc2s1	none (no result: NALP1 inh, T cruzi inh, Lmaj promast, Calb FLC, PolyA inh)
O=C(O)c1ccc(OCC(O)Cn2c3ccccc3c3ccccc32)cc1 (configuration not stated)	none (no result: Lmaj promast)
Cc1c(/C=N/NC(=O)c2cccnc2)c2ccccn2c1C(=O)c1ccc(F)cc1	Lmaj promast 53
OC1(c2ccccc2)CN(c2ccccc2)C2=[N+]1CCS2 (configuration not stated)	none
CCOCCCNCc1ccc(OC)c(OC)c1	Lmaj promast 80
Cc1ccc(CSC(Nc2ccc(F)cc2)=C(C#N)C#N)cc1	Lmaj promast 58
O=C(NCC(=O)N(Cc1ccccc1)C(C(=O)NC1CCCC1)c1ccncc1)c1ccco1 (configuration not stated)	none
CCCCN(CCCC)CC(O)COc1ccccc1C(=O)Nc1ccccc1 (configuration not stated)	Lmaj promast 91
O=C(CSc1nnc(NC(=O)c2c(F)cccc2F)s1)NCc1ccc(F)cc1	PolyA inh inconclusive (no result: NALP1 inh, Lmaj promast)
Cc1ccc(O)c(CO)n1	none (no result: Lmaj promast)
Cc1cccc(NC(=S)N/N=C/c2cccc([N+](=O)[O-])c2)c1	none
Cc1ccc(NC(=O)COC(=O)CN2C(=O)NC3(CCCC3)C2=O)cc1F	none (no result: NALP1 inh, T cruzi inh, Lmaj promast, Calb FLC, PolyA inh)
Cc1c(/C=N/NC(=O)c2ccccc2O)c2ccccn2c1C(=O)c1ccc(F)cc1	Lmaj promast 59
CCOC(=O)c1cnc(-n2nc(C)cc2C)nc1NC1CCCCC1	T cruzi inh 76, Lmaj promast 100
O=[N+]([O-])c1ccc(N2CCc3ccccc3C2)nc1	none (no result: Lmaj promast)
Cc1ccc(C)c(NC(=O)CN(C)C(=O)c2cccc(N3C(=O)CCC3=O)c2)c1	none (no result: NALP1 inh, Lmaj promast)
CCOC(=O)c1c(NC(=O)C(=O)N/N=C/c2ccccc2O)sc2c1CCCCC2	Lmaj promast 99
COc1ccc2c(c1)c1ncn(CCCN3CCOCC3)c(=O)c1n2C	Lmaj promast 55
CC(C)(C)c1nnc(NC(=O)CCS(=O)(=O)Cc2ccccc2)s1	none (no result: Lmaj promast)
CN(Cc1ccccc1)c1nc2c(c(=O)[nH]c(=O)n2C)n1CCCc1ccccc1	Lmaj promast 54
O=C(Nc1nc(-c2ccccc2)cs1)C1CCCCN1S(=O)(=O)c1ccccc1 (configuration not stated)	Lmaj promast 93
O=C(CCC1CCCN(C(=O)c2ccc3cc[nH]c3c2)C1)NCc1ccc(F)c(F)c1 (configuration not stated)	none
Cc1ccc(N/C=C2/Sc3ccccc3NC2=O)cc1	T cruzi inh 59
c1ccc2cc(OCCCn3ccnc3)ccc2c1	T cruzi inh 63 (no result: Lmaj promast)

Screening data: PubChem BioAssay, several laboratories
